From PubChem
In the library only some 3% were active in any assay of this set; here they are far more common.
SENP6 inh: SENP6 protease inhibitors, primary screen, biochemical, luminescence, uHTS | Sentrin-specific protease 6 (Homo sapiens), Q9GZR1 | Recombinant SENP6 catalytic domain, aminoluciferin luminescence | inhibition, % at 10 µM | actives 1.8% (n = 330,000) | AID 2599, 2010;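 active = inhibition above about 50% at the single tested dose, limit read from the data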
SENP8 block-1: human SENP8 protease inhibitors, primary screen, biochemical, fluorescence, Nedd8 protein substrate, uHTS | recombinant SENP8 | inhibition, % at 20 µM | actives 0.64% (n = 360,000); in the data active = inhibition mostly above about 40%, no sharp cut-off; inactive = mostly below about 27%
Apaf1 inhib: inhibitors of human Apaf-1 apoptosome, primary screen, biochemical, DEVD-Rh110 fluorescence, uHTS. actives 0.71% (n = 330,000). reconstituted apoptosome caspase-3 activity. AID 489030, 2010. Apoptotic protease-activating factor 1 (Homo sapiens), O14727. inhibition, % at 20 µM; active = inhibition of at least 40% at 20 µM
Target sequence (O14727 whole entry, looked up): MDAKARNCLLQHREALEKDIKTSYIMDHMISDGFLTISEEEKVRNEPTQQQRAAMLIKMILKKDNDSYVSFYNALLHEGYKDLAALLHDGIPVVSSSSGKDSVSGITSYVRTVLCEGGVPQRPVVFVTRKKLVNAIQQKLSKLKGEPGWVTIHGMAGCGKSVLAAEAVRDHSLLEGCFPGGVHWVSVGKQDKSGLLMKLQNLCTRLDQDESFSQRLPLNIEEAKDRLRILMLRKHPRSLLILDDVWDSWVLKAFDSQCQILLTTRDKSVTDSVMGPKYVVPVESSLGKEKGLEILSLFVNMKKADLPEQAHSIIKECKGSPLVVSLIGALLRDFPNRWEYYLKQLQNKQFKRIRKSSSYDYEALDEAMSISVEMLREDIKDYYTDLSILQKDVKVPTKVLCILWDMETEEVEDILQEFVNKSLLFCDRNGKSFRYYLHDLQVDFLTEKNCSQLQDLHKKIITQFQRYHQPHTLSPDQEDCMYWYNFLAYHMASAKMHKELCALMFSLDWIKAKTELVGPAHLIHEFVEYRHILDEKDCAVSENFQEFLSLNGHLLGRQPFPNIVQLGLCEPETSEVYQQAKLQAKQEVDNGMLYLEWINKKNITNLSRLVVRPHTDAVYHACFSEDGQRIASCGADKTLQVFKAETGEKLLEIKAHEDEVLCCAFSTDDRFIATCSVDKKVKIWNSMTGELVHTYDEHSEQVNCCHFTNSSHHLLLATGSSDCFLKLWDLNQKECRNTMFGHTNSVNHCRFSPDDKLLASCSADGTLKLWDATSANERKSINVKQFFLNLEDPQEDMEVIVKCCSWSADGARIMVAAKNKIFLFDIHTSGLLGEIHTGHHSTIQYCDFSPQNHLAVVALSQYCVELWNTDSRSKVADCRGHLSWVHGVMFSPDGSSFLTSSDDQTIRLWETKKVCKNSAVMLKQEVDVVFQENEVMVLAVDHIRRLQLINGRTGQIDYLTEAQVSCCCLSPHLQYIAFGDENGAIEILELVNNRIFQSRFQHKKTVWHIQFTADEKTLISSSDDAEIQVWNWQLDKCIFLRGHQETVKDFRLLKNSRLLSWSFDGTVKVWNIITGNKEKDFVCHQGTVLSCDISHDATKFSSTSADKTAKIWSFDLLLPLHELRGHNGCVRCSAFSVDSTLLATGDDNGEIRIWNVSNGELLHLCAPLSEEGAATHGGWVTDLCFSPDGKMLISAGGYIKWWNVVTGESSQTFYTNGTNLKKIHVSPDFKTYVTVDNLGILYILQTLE
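Material: biochemical Apaf-1 apoptosome reconstitution. Medium: Hepes buffer, pH 7.5. Also added: cytochrome c activation, bis-DEVD rhodamine 110 substrate. Timing: 30 min compound preincubation, 50 min activation, room temperature. Measured by: rhodamine 110 fluorescence at Ex 480/Em 540 nm.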
SENP8 block-2: SENP8 protease inhibitors, primary screen, biochemical, luminescence; actives 1.2% (n = 330,000); AID 2540, 2010; inhibition, % at 10 µM; Sentrin-specific protease 8 (Homo sapiens), Q96LD8; purified SENP8, Z-RLRGG-aminoluciferin cleavage; in the data active = inhibition above about 50%
SENP7 inh: SENP7 protease inhibitors, primary screen, biochemical, luminescence, uHTS; recombinant SENP7, Z-RLRGG-aminoluciferin luminescence, 40 min; inhibition, % at 5 µM; actives 1.5% (n = 330,000); AID 434973, 2010;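 active = inhibition above about 50% at the single test dose, limit read from the data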
UBC13 polyUb: UBC13 polyubiquitin chain formation inhibitors, primary screen, biochemical, TR-FRET, uHTS; inhibition, % at 20 µM; actives 0.47% (n = 330,000); Ubiquitin-conjugating enzyme E2 N (Homo sapiens), P61088; in the data active = inhibition above about 45%, passing the limit was not always enough
SENP8 confirm: SENP8 protease inhibitors, retest, confirmation, biochemical, luminescence, single concentration; AID 488912, 2010; Recombinant SENP8, Z-RLRGG-aminoluciferin luminescence, 60 min; inhibition, % at 12.5 µM; actives 40% (n = 6,200); shares compounds with SENP7 inh;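 active = mean inhibition across replicates above about 50%, limit read from the data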
SENP6 conf: SENP6 protease inhibitors, confirmation, biochemical, luminescence, single concentration; AID 488915, 2010; recombinant SENP6, Z-RLRGG-aminoluciferin luminescence; shares compounds with SENP7 inh; actives 58% (n = 6,200); inhibition, % at 12.5 µM
SENP7 conf: SENP7 protease inhibitors, retest, confirmation, biochemical, luminescence, single concentration. shares compounds with SENP7 inh. recombinant SENP7, Z-RLRGG-aminoluciferin luminescence, 40 min. inhibition, % at 12.5 µM. actives 69% (n = 6,200). AID 488917, 2010
Casp3 select: caspase-3 protease inhibitors, confirmation, selectivity assay for SENP inhibitor project, biochemical, single concentration. shares compounds with SENP7 inh. AID 488918, 2010. actives 60% (n = 6,200). inhibition, % at 12.5 µM. purified caspase-3, Z-DEVD-aminoluciferin luminescence, 60 min;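 active = mean inhibition above about 50%, limit read from the data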
Luc interf: counter-screen for SENP inhibitors: luminescence interference; shares compounds with SENP7 inh; Pre-incubated SENP8/Z-RLRGG-aminoluciferin, luciferase luminescence interference; inhibition, % at 12.5 µM; actives 39% (n = 6,200); AID 488919;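 active = mean inhibition above about 50% when retested at one dose, limit read from the data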
A number is an active result.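 The calls were made as follows, unless noted: active = mean inhibition above about 50% in the one-dose retest (limit read from the data); inactive = the rest.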

CN(C)Cc1nc2ccccc2c(=O)n1Cc1nc(-c2cccc([N+](=O)[O-])c2)cs1 was read as SENP6 inh inactive, SENP8 block-1 inactive, Apaf1 inhib inactive, SENP8 block-2 inactive, SENP7 inh inactive and UBC13 polyUb inactive.
For CCN1CCN(Cc2ccc(NC(=O)c3ccc(C)c(NC(=O)c4ccc5n[nH]nc5c4)c3)cc2C(F)(F)F)CC1 the results were SENP6 inh inactive, SENP8 block-1 inactive, Apaf1 inhib inactive, SENP8 block-2 inactive, SENP7 inh inactive and UBC13 polyUb inactive.
COC(=O)/C=c1\sc2ncnn2c1=O was read as SENP6 inh 85, SENP8 block-1 inactive, Apaf1 inhib inactive, SENP8 block-2 inactive, SENP7 inh inactive, UBC13 polyUb inactive, SENP8 confirm inactive, SENP6 conf inactive, SENP7 conf inactive, Casp3 select inactive and Luc interf inactive.
For Cc1cccc(-c2noc(-c3ccc4c(c3)OCO4)n2)c1 the results were SENP6 inh 82, SENP8 block-1 inactive, Apaf1 inhib inactive, SENP8 block-2 70, SENP7 inh 101, UBC13 polyUb inactive, SENP8 confirm inactive, SENP6 conf inactive, SENP7 conf inactive, Casp3 select inactive and Luc interf inactive.
`COc1cc(/C=C/[N+](=O)[O-])ccc1OCc1cccc(C(=O)O)c1` gave SENP6 inh 51, Apaf1 inhib inactive, SENP8 block-2 inactive, SENP7 inh inactive, UBC13 polyUb inactive, SENP8 confirm 57, SENP6 conf inactive, SENP7 conf inactive, Casp3 select inactive and Luc interf 64.
COc1ccc(C(O)c2nc(-c3ccc4ccccc4c3)cs2)cc1 (stereo not given) was read as SENP8 block-1 inactive.
Screening Cc1ccc2c(c1)c1c3n2CCCNC3CCC1 (stereo not given) returned SENP6 inh inactive, SENP8 block-1 inactive, Apaf1 inhib inactive, SENP8 block-2 inactive, SENP7 inh inactive and UBC13 polyUb inactive.
For COc1ccc(N=Nc2ccc(O)c3ncccc23)cc1 the results were SENP6 inh inactive, SENP8 block-1 inactive, Apaf1 inhib inactive, SENP8 block-2 inactive, SENP7 inh inactive and UBC13 polyUb inactive.
O=C(O)c1csc(-c2cccs2)n1 was read as SENP6 inh inactive, SENP8 block-1 inactive, Apaf1 inhib inactive, SENP8 block-2 57, SENP7 inh inactive, UBC13 polyUb inactive, SENP8 confirm inactive, SENP6 conf inactive, SENP7 conf inactive, Casp3 select inactive and Luc interf inactive.
For COC(=O)CCc1c(C)c(C(=O)c2cc(F)c(F)c(F)c2F)c2ccccn12 the results were SENP6 inh 77.4, SENP8 block-1 inactive, Apaf1 inhib inactive, SENP8 block-2 inactive, SENP7 inh inactive, UBC13 polyUb inactive, SENP8 confirm inactive, SENP6 conf inactive, SENP7 conf inactive, Casp3 select inactive and Luc interf inactive.
